Measured values collected from several papers.
Target: Serine/threonine-protein kinase LATS2 (LATS2, Homo sapiens, UniProt Q9NRM7)
Sequence (Q9NRM7 1-1088, as in one of the studies): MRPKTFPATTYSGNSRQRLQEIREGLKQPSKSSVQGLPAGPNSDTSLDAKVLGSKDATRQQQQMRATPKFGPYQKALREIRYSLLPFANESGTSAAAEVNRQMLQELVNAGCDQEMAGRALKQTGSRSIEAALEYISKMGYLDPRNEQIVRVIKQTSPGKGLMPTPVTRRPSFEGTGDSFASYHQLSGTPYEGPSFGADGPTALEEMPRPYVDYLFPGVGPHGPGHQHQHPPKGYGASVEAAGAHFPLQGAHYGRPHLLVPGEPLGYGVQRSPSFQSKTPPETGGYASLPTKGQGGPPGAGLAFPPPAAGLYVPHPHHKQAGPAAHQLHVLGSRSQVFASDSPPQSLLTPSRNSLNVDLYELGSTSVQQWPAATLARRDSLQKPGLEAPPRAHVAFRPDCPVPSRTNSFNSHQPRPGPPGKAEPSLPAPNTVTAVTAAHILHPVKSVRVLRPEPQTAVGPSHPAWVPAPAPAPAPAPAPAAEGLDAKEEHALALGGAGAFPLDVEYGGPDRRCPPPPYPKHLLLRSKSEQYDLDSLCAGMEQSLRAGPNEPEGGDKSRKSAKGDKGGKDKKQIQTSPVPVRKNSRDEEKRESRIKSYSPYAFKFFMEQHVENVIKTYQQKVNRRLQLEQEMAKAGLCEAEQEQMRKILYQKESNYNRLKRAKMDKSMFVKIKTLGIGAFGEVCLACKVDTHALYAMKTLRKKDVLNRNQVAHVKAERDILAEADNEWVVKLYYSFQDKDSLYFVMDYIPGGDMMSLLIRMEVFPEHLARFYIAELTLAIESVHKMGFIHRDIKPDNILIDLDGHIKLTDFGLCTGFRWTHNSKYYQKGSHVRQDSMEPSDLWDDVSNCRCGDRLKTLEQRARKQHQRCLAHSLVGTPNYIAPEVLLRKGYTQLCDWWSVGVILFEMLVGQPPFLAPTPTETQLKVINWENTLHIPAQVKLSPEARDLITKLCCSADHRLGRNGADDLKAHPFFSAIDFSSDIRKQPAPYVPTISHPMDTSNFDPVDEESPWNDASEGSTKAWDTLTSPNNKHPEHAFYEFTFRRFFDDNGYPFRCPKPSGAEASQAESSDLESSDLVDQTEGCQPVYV

| SMILES | assay | setting | remaining binding [%] |
| --- | --- | --- | --- |
| COc1cc(-c2cn(C3CCc4ccccc4N(CC(F)(F)F)C3=O)nn2)ccc1-n1ccc(C)n1 (centres unmarked) | cell-free assay, competition with immobilised ligand | 1 µM | 69 |
| COc1ccnn2ncc(-c3ccnc(N(C)C)n3)c12 | binding | 1 µM | 100 |
| COc1cnc(Nc2cccc(S(N)(=O)=O)c2)nc1N1CCN(c2ccccc2)C(=O)C1 | binding, competition with immobilised ligand | 1 µM | 100 |
| C[C@H](c1ccc(F)cc1)N(Cc1cccc(C(=O)O)c1)C(=O)c1cnc2ccccc2c1 | cell-free assay, competition with immobilised ligand | 1 µM | 64 |
| O=C(NCC1CCOCC1)c1n[nH]cc1NC(=O)c1c(F)cccc1F | binding, competition with immobilised ligand | 1 µM | 87 |
| N[C@H]1CCN(c2nccc(-c3cnn4ncccc34)n2)C1 | binding | 1 µM | 74 |
| FC(F)(F)c1ccc2c(c1)nc(-c1cccnc1)n2C1CC1 | cell-free assay, competition with immobilised ligand | 1 µM | 100 |
| FC(F)(F)Oc1cccc(-c2cnc3ccc(-c4ccncc4)nn23)c1 | cell-free assay, competition with immobilised ligand | 5 µM | 38 |
| COc1ncc2cc3ccccc3nc2c1C#N | cell-free assay, competition with immobilised ligand | 5 µM | 90 |
| O=C(c1ccc(Nc2ncc(Cl)c(-c3ccc(Cl)s3)n2)cc1)N1CCC(N2CCCC2)CC1 | binding, competition with immobilised ligand | 1 µM | 3.8 |
| C[C@H]1CCN(c2nccc(-c3cnn4ncccc34)n2)C1 | binding | 1 µM | 83 |
| CN(C)CC#Cc1ccc(OCCCc2sc(N3CCc4cccc(C(=O)Nc5nc6ccccc6s5)c4C3)nc2C(=O)O)c(F)c1 | cell-free assay, competition with immobilised ligand | 1 µM | 95 |
| F[C@@H]1CCN(c2nccc(-c3cnn4ncccc34)n2)C1 | binding | 1 µM | 100 |
| O=C1CCc2cc(Nc3cc(OC4CCOCC4)c([N+](=O)[O-])cc3Cl)ccc2N1 | cell-free assay, competition with immobilised ligand | 1 µM | 80 |
| CCCNc1nc(C#Cc2ccc(Cl)s2)nc2c1ncn2[C@H]1[C@H](O)[C@H](O)[C@]2(C(=O)NC)C[C@H]12 | binding, competition with immobilised ligand | 10 µM | 26 |
| O=C(c1ccc(Nc2nccc(-c3cc4ccccc4s3)n2)cc1)N1CCC(N2CCCC2)CC1 | binding, competition with immobilised ligand | 1 µM | 72 |
| CN(C)c1nccc(-c2cnc3ncccn23)n1 | binding | 1 µM | 79 |
| Cn1nc(C(=O)NCc2ccc(C(=O)O)cc2)cc1-c1ccc2[nH]ccc2c1 | cell-free assay, competition with immobilised ligand | 0.1 µM | 100 |
| CN(C)c1nccc(-c2cnn3ncccc23)n1 | binding | 1 µM | 64 |
| COc1cnc(Nc2cccc(S(N)(=O)=O)c2)nc1N1CCN(c2ccccc2)CC1 | binding, competition with immobilised ligand | 1 µM | 74 |
